# Data from ChEMBL document CHEMBL1134551, “The effect of 1,3-diaryl-[1H]-pyrazole-4-acetamides on glucose utilization in ob/ob mice” (2001).
# Key:
# Mus musculus [1] = experiment: Percentage efficacy to normalize the blood glucose levels to that of normal mouse in ob/ob mouse after 3 days and 8 hours of 300 mg/kg dose administration.; format: functional
# Summary of the method: (§1)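 Adult male C57BL ob/ob mice, n = 6/group, matched on day-0 blood glucose; non-diabetic animals (<150 mg/dL basal) excluded. Oral dosing each morning days 1-3 in 0.5% CMC with 0.2% Tween-80. Tail-nick blood glucose by YSI analyzer. % efficacy = {1 − ([glc]cpd − 100)/([glc]veh − 100)} × 100. Significance by t-test vs vehicle, p < 0.05.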
# Mus musculus [2] = experiment: Percentage efficacy to normalize the blood glucose levels to that of normal mouse in ob/ob mouse after 3 days and 4 hours of 300 mg/kg dose administration.; format: functional; summary of the method: as §1
# Mus musculus [3] = experiment: Percentage efficacy to normalize the blood glucose levels to that of normal mouse in ob/ob mouse after 3 days and 4 hours of 100 mg/kg dose administration; Nonsignificant; format: functional, organism-based; set-up: dose 100 mg/kg; summary of the method: as §1
# Mus musculus [4] = experiment: Percentage efficacy to normalize the blood glucose levels to that of normal mouse in ob/ob mouse after 3 days and 8 hours of 100 mg/kg dose administration; Nonsignificant; format: functional, organism-based; set-up: dose 100 mg/kg; summary of the method: as §1
# Mus musculus [5] = experiment: Percentage efficacy to normalize the blood glucose levels to that of normal mouse in ob/ob mouse after 3 days and 8 hours of 100 mg/kg dose administration.; format: functional; summary of the method: as §1
# Mus musculus [6] = experiment: Percentage efficacy to normalize the blood glucose levels to that of normal mouse in ob/ob mouse after 3 days and 4 hours of 100 mg/kg dose administration.; format: functional; summary of the method: as §1
# Mus musculus [7] = experiment: Percentage efficacy to normalize the blood glucose levels to that of normal mouse in ob/ob mouse after 3 days and 8 hours of 300 mg/kg dose administration; Nonsignificant; format: functional, organism-based; set-up: dose 300 mg/kg; summary of the method: as §1
# Mus musculus [8] = experiment: Percentage efficacy to normalize the blood glucose levels to that of normal mouse in ob/ob mouse after 3 days and 4 hours of 30 mg/kg dose administration.; format: functional; summary of the method: as §1
# Mus musculus [9] = experiment: Percentage efficacy to normalize the blood glucose levels to that of normal mouse in ob/ob mouse after 3 days and 8 hours of 30 mg/kg dose administration.; format: functional; summary of the method: as §1
# Mus musculus [10] = species on record: Mus musculus; experiment: Effective dose for glucose lowering in ob/ob mice; format: functional
# Summary of the method: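 ob/ob mice, once-daily oral dosing for 3 days in 0.5% CMC/0.2% Tween-80, or in 40% microemulsion (Cremophor RH40, corn oil-monoglyceride, propylene glycol, ethanol) where stated; tail-nick blood glucose. % efficacy computed as below at selected doses; ED50 from sigmoidal fit of dose-response curve.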
# Mus musculus [11] = experiment: Percentage efficacy to normalize the blood glucose levels to that of normal mouse in ob/ob mouse after 3 days and 4 hours of 300 mg/kg dose administration; Nonsignificant; format: functional, organism-based; set-up: dose 300 mg/kg; summary of the method: as §1
# Mus musculus [12] = experiment: Percentage efficacy to normalize the blood glucose levels to that of normal mouse in ob/ob mouse after 3 days and 4 hours of 30 mg/kg dose administration; Nonsignificant; format: functional, organism-based; set-up: dose 30 mg/kg; summary of the method: as §1
structure (smiles),measurement,setting,value
O=C(Cc1cn(-c2cccc(C(F)(F)F)c2)nc1-c1ccc(Cl)c(Cl)c1)N1CCCC1,Efficacy,Mus musculus [1],76%
same,Efficacy,Mus musculus [2],72%
CN(C)C(=O)Cc1cn(-c2cccc(C(F)(F)F)c2)nc1-c1ccc2ccccc2c1,Efficacy,Mus musculus [3],Not significant
same,Efficacy,Mus musculus [4],Not significant
CN(C)C(=O)Cc1cn(-c2cccc(C(F)(F)F)c2)nc1-c1cccc2ccccc12,Efficacy,Mus musculus [3],Not significant
same,Efficacy,Mus musculus [4],Not significant
CN(C)C(=O)Cc1cn(-c2cccc([N+](=O)[O-])c2)nc1-c1ccc(Cl)c(Cl)c1,Efficacy,Mus musculus [5],-88%
same,Efficacy,Mus musculus [6],-72%
CN(C)C(=O)Cc1cn(-c2ccc(Cl)c(Cl)c2)nc1-c1ccc(Cl)c(Cl)c1,Efficacy,Mus musculus [1],53%
same,Efficacy,Mus musculus [2],34%
CN1CCN(C(=O)Cc2cn(-c3cccc(C(F)(F)F)c3)nc2-c2ccc(Cl)c(Cl)c2)CC1,Efficacy,Mus musculus [7],Not significant
same,Efficacy,Mus musculus [2],54%
CN(C)C(=O)Cc1cn(-c2cccc(C(F)(F)F)c2)nc1-c1cc2ccccc2c2ccccc12,Efficacy,Mus musculus [3],Not significant
same,Efficacy,Mus musculus [4],Not significant
CN(C)C(=O)Cc1cn(-c2cccc(C(F)(F)F)c2)nc1-c1ccc(-c2ccc(-c3ccccc3)cc2)cc1,Efficacy,Mus musculus [3],Not significant
same,Efficacy,Mus musculus [4],Not significant
COc1ccc(-c2nn(-c3cccc(C(F)(F)F)c3)cc2CC(=O)N(C)C)cc1OC,Efficacy,Mus musculus [3],Not significant
same,Efficacy,Mus musculus [5],85%
CN(C)C(=O)Cc1cn(-c2cccc(C(F)(F)F)c2)nc1-c1ccc(Cc2ccccc2)cc1,Efficacy,Mus musculus [3],Not significant
same,Efficacy,Mus musculus [4],Not significant
CN(C)C(=O)Cc1cn(-c2cccc(C(F)(F)F)c2)nc1-c1ccc(C(C)(C)C)cc1,Efficacy,Mus musculus [3],Not significant
same,Efficacy,Mus musculus [4],Not significant
O=C(Cc1cn(-c2cccc(C(F)(F)F)c2)nc1-c1ccc(Cl)c(Cl)c1)N1CCN(c2ccccc2)CC1,Efficacy,Mus musculus [3],Not significant
same,Efficacy,Mus musculus [5],42%
CN(C)C(=O)Cc1cn(-c2cccc(C(F)(F)F)c2)nc1-c1ccc(-c2ccccc2)cc1,Efficacy,Mus musculus [8],80%
same,Efficacy,Mus musculus [9],94%
same,ED50,Mus musculus [10],1.3 mg/kg/day
same,Efficacy,Mus musculus [5],69%
same,Efficacy,Mus musculus [6],84%
CC(=O)OC1c2ccccc2-c2ccc(-c3nn(-c4cccc(C(F)(F)F)c4)cc3CC(=O)N(C)C)cc21 (centres undefined),Efficacy,Mus musculus [5],108%
same,Efficacy,Mus musculus [6],95%
Cc1cccc(-n2cc(CC(=O)N(C)C)c(-c3ccc(Cl)c(Cl)c3)n2)c1,Efficacy,Mus musculus [3],Not significant
same,Efficacy,Mus musculus [4],Not significant
CN(C)C(=O)Cc1cn(-c2cccc(C(F)(F)F)c2)nc1-c1ccc2sc3ccccc3c2c1,Efficacy,Mus musculus [4],Not significant
same,Efficacy,Mus musculus [6],59%
CN(C)C(=O)Cc1cn(-c2cccc(C(F)(F)F)c2)nc1-c1ccc2c(c1)CCc1ccccc1-2,Efficacy,Mus musculus [5],111%
same,Efficacy,Mus musculus [6],87%
O=C(Cc1cn(-c2cccc(C(F)(F)F)c2)nc1-c1ccc(Cl)c(Cl)c1)N(Cc1ccccc1)Cc1ccccc1,Efficacy,Mus musculus [5],49%
same,Efficacy,Mus musculus [6],52%
CN(C)C(=O)Cc1cn(-c2cccc(C(F)(F)F)c2)nc1-c1ccc(Cl)c(Cl)c1,Efficacy,Mus musculus [1],63%
same,Efficacy,Mus musculus [11],Not significant
CN(C)C(=O)Cc1cn(-c2cccc(C(F)(F)F)c2)nc1-c1ccc2c(c1)Cc1ccccc1-2,Efficacy,Mus musculus [8],113%
same,Efficacy,Mus musculus [9],115%
same,ED50,Mus musculus [10],0.05 mg/kg/day
same,Efficacy,Mus musculus [5],57%
same,Efficacy,Mus musculus [6],87%
O=C(O)Cc1cn(-c2cccc(C(F)(F)F)c2)nc1-c1ccc(Cl)c(Cl)c1,Efficacy,Mus musculus [11],Not significant
same,Efficacy,Mus musculus [7],Not significant
Cc1cc(C)cc(-n2cc(CC(=O)N(C)C)c(-c3ccc(Cl)c(Cl)c3)n2)c1,Efficacy,Mus musculus [11],Not significant
same,Efficacy,Mus musculus [7],Not significant
CN(C)C(=O)Cc1cn(-c2ccc(F)cc2)nc1-c1ccc(Cl)c(Cl)c1,Efficacy,Mus musculus [1],39%
same,Efficacy,Mus musculus [2],84%
O=C(Cc1cn(-c2cccc(C(F)(F)F)c2)nc1-c1ccc(Cl)c(Cl)c1)N1CCOCC1,Efficacy,Mus musculus [11],Not significant
same,Efficacy,Mus musculus [7],Not significant
O=C(Cc1cn(-c2cccc(F)c2)nc1-c1ccc(Cl)c(Cl)c1)N1CCCC1,Efficacy,Mus musculus [1],75%
same,Efficacy,Mus musculus [2],74%
CN(C)C(=O)Cc1cn(-c2ccc(Cl)cc2)nc1-c1ccc(Cl)c(Cl)c1,Efficacy,Mus musculus [1],52%
same,Efficacy,Mus musculus [2],47%
COc1ccc(-n2cc(CC(=O)N(C)C)c(-c3ccc(Cl)c(Cl)c3)n2)cc1,Efficacy,Mus musculus [1],35%
same,Efficacy,Mus musculus [2],39%
Cc1ccc(-c2nn(-c3cccc(C(F)(F)F)c3)cc2CC(=O)N(C)C)cc1,Efficacy,Mus musculus [1],36%
same,Efficacy,Mus musculus [2],58%
CN(C)C(=O)Cc1cn(-c2cccc(C(F)(F)F)c2)nc1-c1ccc2c(c1)C(C)(C)c1ccccc1-2,Efficacy,Mus musculus [5],83%
same,Efficacy,Mus musculus [6],67%
CN(C)C(=O)Cc1cn(-c2cccc(C(F)(F)F)c2)nc1-c1ccc(-c2ccc(F)cc2)cc1,Efficacy,Mus musculus [3],Not significant
same,Efficacy,Mus musculus [5],81%
CN(C)C(=O)Cc1cn(-c2ccc(C(F)(F)F)cc2)nc1-c1ccc(Cl)c(Cl)c1,Efficacy,Mus musculus [1],37%
same,Efficacy,Mus musculus [2],45%
CN(C)C(=O)Cc1cn(-c2cccc(C(F)(F)F)c2)nc1-c1ccc2c(c1)Cc1ccccc1C2,Efficacy,Mus musculus [5],70%
same,Efficacy,Mus musculus [6],79%
CN(C)C(=O)Cc1cn(-c2cccc(C(F)(F)F)c2)nc1-c1ccc2oc3ccccc3c2c1,Efficacy,Mus musculus [3],Not significant
same,Efficacy,Mus musculus [4],Not significant
CN(C(=O)Cc1cn(-c2cccc(C(F)(F)F)c2)nc1-c1ccc(Cl)c(Cl)c1)c1ccccc1,Efficacy,Mus musculus [7],Not significant
same,Efficacy,Mus musculus [2],57%
CN(C)C(=O)Cc1cn(-c2cccc(C(F)(F)F)c2)nc1-c1ccc2c(c1)C(C)(O)c1ccccc1-2 (centres undefined),Efficacy,Mus musculus [5],64%
same,Efficacy,Mus musculus [6],73%
CN(C)C(=O)Cc1cn(-c2cccc(C(F)(F)F)c2)nc1-c1ccc2c(c1)C(=O)c1ccccc1-2,Efficacy,Mus musculus [5],78%
same,Efficacy,Mus musculus [6],107%
O=C(Cc1cn(-c2cccc(C(F)(F)F)c2)nc1-c1ccc(Cl)c(Cl)c1)Nc1ccccc1,Efficacy,Mus musculus [11],Not significant
same,Efficacy,Mus musculus [7],Not significant
CCN(CC)C(=O)Cc1cn(-c2cccc(C(F)(F)F)c2)nc1-c1ccc(Cl)c(Cl)c1,Efficacy,Mus musculus [1],50%
same,Efficacy,Mus musculus [2],45%
CN(C)C(=O)Cc1cn(-c2cccc(C(F)(F)F)c2)nc1-c1ccc(Oc2ccccc2)cc1,Efficacy,Mus musculus [3],Not significant
same,Efficacy,Mus musculus [4],Not significant
CN(C)C(=O)Cc1cn(-c2cccc(C(F)(F)F)c2)nc1-c1ccccc1-c1ccccc1,Efficacy,Mus musculus [3],Not significant
same,Efficacy,Mus musculus [4],Not significant
CCOC(=O)Cc1cn(-c2cccc(C(F)(F)F)c2)nc1-c1ccc(Cl)c(Cl)c1,Efficacy,Mus musculus [11],Not significant
same,Efficacy,Mus musculus [7],Not significant
CN(C)C(=O)Cc1cn(-c2ccc(C(C)(C)C)cc2)nc1-c1ccc(Cl)c(Cl)c1,Efficacy,Mus musculus [3],Not significant
same,Efficacy,Mus musculus [4],Not significant
CN(C)C(=O)Cc1cn(-c2cccc(C(F)(F)F)c2)nc1-c1ccc2c(c1)Cc1ccccc1O2,Efficacy,Mus musculus [5],96%
same,Efficacy,Mus musculus [6],65%
CN(C)C(=O)Cc1cn(-c2cccc(C(F)(F)F)c2)nc1-c1ccc2c(ccc3ccccc32)c1,Efficacy,Mus musculus [5],71%
same,Efficacy,Mus musculus [6],90%
CN(C)C(=O)Cc1cn(-c2cccc(C(F)(F)F)c2)nc1-c1cccc(-c2ccccc2)c1,Efficacy,Mus musculus [3],Not significant
same,Efficacy,Mus musculus [4],Not significant
O=C(Cc1cn(-c2cccc(C(F)(F)F)c2)nc1-c1ccc(Cl)c(Cl)c1)NO,Efficacy,Mus musculus [11],Not significant
same,Efficacy,Mus musculus [7],Not significant
CONC(=O)Cc1cn(-c2cccc(C(F)(F)F)c2)nc1-c1ccc(Cl)c(Cl)c1,Efficacy,Mus musculus [1],35%
same,Efficacy,Mus musculus [2],48%
O=C(Cc1cn(-c2cccc(C(F)(F)F)c2)nc1-c1ccc(Cl)c(Cl)c1)N1CCCCC1,Efficacy,Mus musculus [11],Not significant
same,Efficacy,Mus musculus [7],Not significant
CN(C)C(=O)Cc1cn(-c2cc(Cl)cc(Cl)c2)nc1-c1ccc(Cl)c(Cl)c1,Efficacy,Mus musculus [7],Not significant
same,Efficacy,Mus musculus [2],52%
O=C(Cc1cn(-c2cccc(C(F)(F)F)c2)nc1-c1ccc(Cl)c(Cl)c1)N1CCN(C(c2ccccc2)c2ccccc2)CC1,Efficacy,Mus musculus [3],Not significant
same,Efficacy,Mus musculus [9],48%
same,Efficacy,Mus musculus [12],Not significant
same,Efficacy,Mus musculus [5],45%
CN(C)C(=O)Cc1cn(-c2cccc(C(F)(F)F)c2)nc1-c1ccccc1,Efficacy,Mus musculus [1],36%
same,Efficacy,Mus musculus [2],71%
CN(C)C(=O)Cc1cn(-c2cccc(C(F)(F)F)c2)nc1-c1ccc(Cl)cc1,Efficacy,Mus musculus [1],78%
same,Efficacy,Mus musculus [11],Not significant
CN(C)C(=O)Cc1cn(-c2cc(C(F)(F)F)cc(C(F)(F)F)c2)nc1-c1ccc(Cl)c(Cl)c1,Efficacy,Mus musculus [11],Not significant
same,Efficacy,Mus musculus [7],Not significant
